In ChEMBL document CHEMBL4680287, “Ibrexafungerp: An orally active β-1,3-glucan synthesis inhibitor” (Bioorg Med Chem Lett, 2021):
≈ marks a conversion by molar mass, not a printed value.

Key:
[1] = Inhibition of beta-1,3-glucan synthase in Candida albicans MY1055 microsomal membrane assessed as inhibition of TCA-insoluble material formation using UDP-[3H]-glucose as substrate incubated for 2 hrs in presence of GTP by radioactivity-based assay; assay type: microsomes, Microsome
In short: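 GS IC50 measured using Candida albicans MY1055 microsomal membrane fragments as the enzyme source.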

Candida albicans [2] = experiment: Antifungal activity against Candida albicans MY1055 assessed as fungal growth inhibition measured after 24 hrs by liquid microdilution method; assay type: functional
In short: (§1)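 Broth microdilution per CLSI protocols in RPMI medium. Read-out is the MIC, the lowest concentration completely inhibiting fungal growth. Run without serum and with added serum.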

Aspergillus fumigatus = experiment: Antifungal activity against Aspergillus fumigatus MF5668 assessed inhibition of fungal growth by measuring morphological changes measured after 24 hrs by microscopy; assay type: functional; settings: read-out: MEC
In short: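 Microdilution per CLSI protocols in RPMI medium. Read-out is the minimum effective concentration (MEC). Run without serum and with 50% human serum.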

Candida albicans [3] = experiment: Antifungal activity against Candida albicans MY1055 assessed as fungal growth inhibition measured after 24 hrs in presence of 50% mouse serum by liquid microdilution method; assay type: functional; in short: as §1
Candida albicans [4] = experiment: Antifungal activity against Candida albicans MY1055 infected in DBA/2 mouse model of disseminated candidiasis assessed as reduction in fungal burden in kidney by measuring log change in colony forming units at 12.5 mg/kg, po bid for 7 days by TOKA; assay type: functional; settings: time 7 day
In short: (§2)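 Murine disseminated candidiasis model (TOKA) in mice challenged with C. albicans MY1055 at 2.44 x 10^4 CFU/mouse. Dosed PO, or IP where stated. Kidneys collected aseptically 7 days after challenge and CFUs/g counted. Change in log CFU/g is relative to sham-treated controls; significance by two-tailed t test. Clearance is the percentage of kidneys below the detection limit.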

Candida albicans [5] = experiment: Antifungal activity against Candida albicans MY1055 infected in DBA/2 mouse model of disseminated candidiasis assessed as reduction in fungal burden in kidney by measuring log change in colony forming units at 12.5 mg/kg, ip bid for 7 days by TOKA; assay type: functional; settings: time 7 day; in short: as §2
[6] = Dose normalized AUC in po dosed mouse; assay type: ADME, organism-based; settings: in vivo
[7] = Oral bioavailability in mouse; assay type: ADME, organism-based; settings: in vivo
In short: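 Oral bioavailability calculated as oral AUC normalized to the IV dose, divided by the IV AUC.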

Candida albicans [8] = experiment: Antifungal activity against Candida albicans MY1055 infected in DBA/2 mouse model of disseminated candidiasis assessed as reduction in fungal burden in kidney by measuring log change in colony forming units at 25 mg/kg, po bid for 7 days by TOKA; assay type: functional; settings: time 7 day; in short: as §2
Candida albicans [9] = experiment: Antifungal activity against Candida albicans MY1055 infected in DBA/2 mouse model of disseminated candidiasis assessed as reduction in fungal burden in kidney by measuring log change in colony forming units at 6.25 mg/kg, po bid for 7 days by TOKA; assay type: functional; settings: time 7 day; in short: as §2

Row | SMILES | IC50 [1] [µg/mL] | MIC (Candida albicans [2]) [µg/mL] | minimal effective concentration (Aspergillus fumigatus) [µg/mL] | MIC (Candida albicans [3]) [µg/mL] | Activity (Candida albicans [4]) [deltalog10CFU] | Activity (Candida albicans [5]) [deltalog10CFU] | AUC/dose [6] [µM·kg·h/mg] | bioavailability [7] [%] | Activity (Candida albicans [8]) [deltalog10CFU] | Activity (Candida albicans [9]) [deltalog10CFU]
1 | CC(C)[C@@H](C)[C@@]1(C)CC[C@]2(C)[C@H]3CC[C@@H]4[C@@]5(COC[C@@]4(C)[C@@H](OCC(C)(C)N)[C@H](n4ncnc4-c4ccncc4)C5)C3=CC[C@@]2(C)[C@@H]1C(=O)O | 0.001 | 0.015 (≈ 0.0218 µM) | < 0.03 | 0.5 | -1.1 | -4.2 | – | – | – | –
2 | CC(C)[C@@H](C)[C@@]1(C)CC[C@]2(C)[C@H]3CC[C@@H]4[C@@]5(COC[C@@]4(C)[C@@H](OC[C@](C)(N)C(C)C)[C@H](n4ncnc4-c4ccncn4)C5)C3=CC[C@@]2(C)[C@@H]1C(=O)O | 0.005 | < 0.03 | < 0.03 | 4 | – | – | 2.38 | 43 | – | –
3 | CC(C)[C@@H](C)[C@@]1(C)CC[C@]2(C)[C@H]3CC[C@@H]4[C@@]5(COC[C@@]4(C)[C@@H](OC[C@](C)(N)C(C)C)[C@H](n4ncnc4-c4cncnc4)C5)C3=CC[C@@]2(C)[C@@H]1C(=O)O | 0.006 | 0.06 (≈ 0.0837 µM) | < 0.03 | 1 | -3 | – | 0.33 | 26 | -3 | -2.1
4 | CC(C)[C@@H](C)[C@@]1(C)CC[C@]2(C)[C@H]3CC[C@@H]4[C@@]5(COC[C@@]4(C)[C@@H](OC[C@@]4(N)CCOCC4(C)C)[C@H](n4ncnc4-c4ccncc4)C5)C3=CC[C@@]2(C)[C@@H]1C(=O)O | 0.004 | 0.06 (≈ 0.0791 µM) | 0.004 | 1 | -2.2 | – | 0.35 | 25 | -3.2 | -0.9
5 | CCC(N)(CC)CO[C@H]1[C@H](n2ncnc2-c2ccncc2)C[C@@]23COC[C@]1(C)[C@@H]2CC[C@H]1C3=CC[C@@]2(C)[C@H](C(=O)O)[C@@](C)([C@H](C)C(C)C)CC[C@]12C | 0.001 | 0.06 (≈ 0.0838 µM) | < 0.03 | 1 | -2.3 | – | – | – | -3.3 | -1.3
6 | CN[C@@](C)(CO[C@H]1[C@H](n2ncnc2-c2ccncc2)C[C@@]23COC[C@]1(C)[C@@H]2CC[C@H]1C3=CC[C@@]2(C)[C@H](C(=O)O)[C@@](C)([C@H](C)C(C)C)CC[C@]12C)C(C)(C)C | 0.002 | 0.03 (≈ 0.0403 µM) | 0.008 | 1 | -3.2 | – | 0.62 | – | -4.2 | -1.7
7 | CC(C)[C@@H](C)[C@@]1(C)CC[C@]2(C)[C@H]3CC[C@@H]4[C@@]5(COC[C@@]4(C)[C@@H](OC[C@](C)(N)C(C)C)[C@H](n4ncnc4-c4ccncc4F)C5)C3=CC[C@@]2(C)[C@@H]1C(=O)O | 0.001 | 0.015 (≈ 0.0204 µM) | 0.008 | 1 | -2.5 | – | 0.34 | 26 | -4.2 | -2.6
8 | CN[C@@](C)(CO[C@H]1[C@H](n2ncnc2-c2ccncc2)C[C@@]23COC[C@]1(C)[C@@H]2CC[C@H]1C3=CC[C@@]2(C)[C@H](C(=O)O)[C@@](C)([C@H](C)C(C)C)CC[C@]12C)C(C)C | 0.001 | 0.06 (≈ 0.0822 µM) | < 0.03 | 0.5 | -3.1 | – | 0.83 | 29 | -3.7 | -0.9
9 | CC(C)[C@@H](C)[C@@]1(C)CC[C@]2(C)[C@H]3CC[C@@H]4[C@@]5(COC[C@@]4(C)[C@@H](OC[C@](C)(N)C(C)C)[C@H](n4ncnc4-c4cccnc4)C5)C3=CC[C@@]2(C)[C@@H]1C(=O)O | 0.004 | 0.06 (≈ 0.0838 µM) | < 0.03 | 1 | -2.9 | – | 0.17 | 11 | -3.1 | -1.4
10 | CC(C)[C@@H](C)[C@@]1(C)CC[C@]2(C)[C@H]3CC[C@@H]4[C@@]5(COC[C@@]4(C)[C@@H](OC[C@](C)(N)C4(C)CC4)[C@H](n4ncnc4-c4ccncc4)C5)C3=CC[C@@]2(C)[C@@H]1C(=O)O | 0.002 | < 0.03 | < 0.03 | 0.5 | -2.6 | – | 0.65 | 36 | -4.3 | -1.5
11 | CC(C)[C@@H](C)[C@@]1(C)CC[C@]2(C)[C@H]3CC[C@@H]4[C@@]5(COC[C@@]4(C)[C@@H](OC[C@](C)(N)c4ccccc4)[C@H](n4ncnc4-c4ccncc4)C5)C3=CC[C@@]2(C)[C@@H]1C(=O)O | 0.006 | 0.25 (≈ 0.333 µM) | 0.125 | 4 | -1.5 | – | – | – | -2.6 | -0.5
12 | COc1cccc(-c2ncnn2[C@@H]2C[C@@]34COC[C@](C)([C@@H]3CC[C@H]3C4=CC[C@@]4(C)[C@H](C(=O)O)[C@@](C)([C@H](C)C(C)C)CC[C@]34C)[C@H]2OC[C@](C)(N)C(C)C)c1 | 0.011 | 0.25 (≈ 0.336 µM) | < 0.03 | 32 | – | – | – | – | – | –
13 | CN[C@@](C)(CO[C@H]1[C@H](n2ncnc2-c2cccnc2)C[C@@]23COC[C@]1(C)[C@@H]2CC[C@H]1C3=CC[C@@]2(C)[C@H](C(=O)O)[C@@](C)([C@H](C)C(C)C)CC[C@]12C)C(C)C | 0.005 | 0.25 (≈ 0.342 µM) | < 0.03 | 1 | -2.4 | – | 0.59 | 21 | -3 | -1.1
14 | CC(C)[C@@H](C)[C@@]1(C)CC[C@]2(C)[C@H]3CC[C@@H]4[C@@]5(COC[C@@]4(C)[C@@H](OC[C@H](N)C(C)(C)C)[C@H](n4ncnc4-c4ccncc4)C5)C3=CC[C@@]2(C)[C@@H]1C(=O)O | 0.007 | 0.25 (≈ 0.349 µM) | < 0.03 | 2 | -2.4 | – | – | – | -2.6 | -1
15 | CC(C)[C@@H](C)[C@@]1(C)CC[C@]2(C)[C@H]3CC[C@@H]4[C@@]5(COC[C@@]4(C)[C@@H](OC[C@](C)(N)C(C)C)[C@H](n4ncnc4-c4ccc(F)cc4)C5)C3=CC[C@@]2(C)[C@@H]1C(=O)O | 0.011 | 0.25 (≈ 0.341 µM) | < 0.03 | 8 | – | – | – | – | – | –
16 | CC(C)[C@@H](C)[C@@]1(C)CC[C@]2(C)[C@H]3CC[C@@H]4[C@@]5(COC[C@@]4(C)[C@@H](OC[C@](C)(N)C(C)C)[C@H](n4ncnc4-c4ccnnc4)C5)C3=CC[C@@]2(C)[C@@H]1C(=O)O | 0.002 | 0.125 (≈ 0.174 µM) | < 0.03 | 1 | -1.2 | – | 0.23 | 29 | -2.6 | -1.2
17 | CN[C@@](C)(CO[C@H]1[C@H](n2ncnc2-c2ccccn2)C[C@@]23COC[C@]1(C)[C@@H]2CC[C@H]1C3=CC[C@@]2(C)[C@H](C(=O)O)[C@@](C)([C@H](C)C(C)C)CC[C@]12C)C(C)C | 0.003 | 0.25 (≈ 0.342 µM) | < 0.03 | 16 | – | – | – | – | – | –
18 | CC(C)[C@@H](C)[C@@]1(C)CC[C@]2(C)[C@H]3CC[C@@H]4[C@@]5(COC[C@@]4(C)[C@@H](OC[C@](C)(N)C(C)C)[C@H](n4ncnc4-c4ccccc4)C5)C3=CC[C@@]2(C)[C@@H]1C(=O)O | 0.003 | 0.25 (≈ 0.35 µM) | < 0.03 | 4 | -1.7 | – | 0.5 | 28 | -2.4 | -0.2
